Among the data in ChEMBL document CHEMBL2321659, “Design, synthesis, and biological evaluation of indenoisoquinoline rexinoids with chemopreventive potential” (J Med Chem, 2013) are viability and Ratio values, retold here.

Each structure is given as a SMILES string.

Data set [1] is described as follows: Cytotoxicity against African green monkey COS1 cells assessed as cell survival. In kind it is cell-based. Set-up: concentration or dose not given beside the values. To be noted: chlorocebus aethiops, COS-1 cells; read-out: Activity.
Data set [2] concerns the target T1, Retinoic acid receptor RXR-alpha (Homo sapiens) (UniProt P19793).
T1 sequence (whole entry): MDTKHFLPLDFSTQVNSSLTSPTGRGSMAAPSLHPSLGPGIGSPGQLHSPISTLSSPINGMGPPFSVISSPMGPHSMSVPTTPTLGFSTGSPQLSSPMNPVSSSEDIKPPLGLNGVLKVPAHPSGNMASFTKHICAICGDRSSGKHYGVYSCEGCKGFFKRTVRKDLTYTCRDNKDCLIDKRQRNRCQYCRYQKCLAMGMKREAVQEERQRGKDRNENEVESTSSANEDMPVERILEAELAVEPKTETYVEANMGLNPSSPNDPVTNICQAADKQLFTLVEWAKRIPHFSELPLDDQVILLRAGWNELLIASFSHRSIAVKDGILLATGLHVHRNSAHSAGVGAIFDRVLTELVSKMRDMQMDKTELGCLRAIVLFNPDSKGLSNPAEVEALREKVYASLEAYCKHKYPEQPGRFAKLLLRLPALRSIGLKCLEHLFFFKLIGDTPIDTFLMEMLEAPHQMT
Nature of the data set: Activation of human RXRalpha activity expressed in COS1 cells assessed as induction ratio at 50 uM after 12 hrs by RXRE-luciferase reporter gene assay relative to untreated control. In kind it is cell-based. The settings on record: COS-1. The method in brief: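 COS-1 cells transiently co-transfected per well with 100 ng RXRE-firefly luciferase reporter, 50 ng human RXRα expression vector and 3 ng Renilla luciferase vector using Lipofectamine 2000 for 24 h, then exposed to compound for a further 12 h. Dual-luciferase read-out. Induction ratio taken at 50 µM test concentration.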
Background: Reporter assays use an easily measured gene product as a stand-in for the process of interest.

In the case of `CNCCCn1c2c(c3ccc(N)cc3c1=O)C(=O)c1ccccc1-2`, the viability in data set [1] turned out to be 53%.

`Cn1c2c(c3ccc(C(N)=O)cc3c1=O)C(=O)c1ccccc1-2`: the Ratio in data set [2] was below 1.

Regarding `Cn1c2c(c3ccc(/C=C/C(=O)O)cc3c1=O)C(=O)c1ccccc1-2`, the Ratio in data set [2] is below 1.

As to `N#Cc1ccc2c3c(n(CCCN4CCOCC4)c(=O)c2c1)-c1ccccc1C3=O`, in data set [2], the Ratio was below 1.

`NCCCn1c2c(c3ccc(NC(=O)CCCCC(=O)O)cc3c1=O)C(=O)c1ccccc1-2`: in data set [2], the Ratio is below 1.

In the case of `COCCCn1c2c(c3ccccc3c1=O)C(=O)c1ccccc1-2`, in data set [2], the Ratio is below 1.

With `Cn1c2c(c3ccc(CCCC(=O)O)cc3c1=O)C(=O)c1ccccc1-2`, the Ratio in data set [2] is below 1.

Regarding `NC(=O)CCn1c2c(c3ccccc3c1=O)C(=O)c1ccccc1-2`, the Ratio in data set [2] was below 1.

With `COC(=O)CCCCC(=O)Nc1ccc2c3c(n(CCCN)c(=O)c2c1)-c1ccccc1C3=O`, in data set [2], the Ratio is below 1.

As to `CC(=O)Nc1ccc2c3c(n(CCCO)c(=O)c2c1)-c1ccccc1C3=O`, the Ratio in data set [2] was below 1.

On to `CC(=O)Nc1ccc2c3c(n(CCCCl)c(=O)c2c1)-c1ccccc1C3=O`, for which the Ratio in data set [2] is below 1.

As to `COC(=O)CCn1c2c(c3ccc(Br)cc3c1=O)C(=O)c1ccccc1-2`, in data set [2], the Ratio was below 1.

Take `O=C(O)CCn1c2c(c3ccc([N+](=O)[O-])cc3c1=O)C(=O)c1ccccc1-2`: the Ratio in data set [2] is below 1.

With `COc1ccc2c(c1)C(=O)c1c-2n(CCCN)c(=O)c2cc(OC)c(OC)cc12`, the Ratio in data set [2] is below 1.

For the molecule `[N-]=[N+]=NCCCn1c2c(c3ccc([N+](=O)[O-])cc3c1=O)C(=O)c1ccccc1-2`, the Ratio in data set [2] was below 1.

For the molecule `CN(C)c1ccc2c3c(n(CCCNC(=O)OC(C)(C)C)c(=O)c2c1)-c1ccccc1C3=O`, the Ratio in data set [2] was below 1.

For `Cn1c2c(c3ccc(NC(=O)C(=O)O)cc3c1=O)C(=O)c1ccccc1-2`, the Ratio in data set [2] was below 1.

As to `CNc1ccc2c3c(n(CCCN)c(=O)c2c1)-c1ccccc1C3O` (configuration not stated), the Ratio in data set [2] was below 1.

On to `COC(=O)CCCCC(=O)Nc1ccc2c3c(n(C)c(=O)c2c1)-c1ccccc1C3=O`, for which the Ratio in data set [2] is below 1.

With `NCCCn1c2c(c3ccc(NC(=O)CC(=O)O)cc3c1=O)C(=O)c1ccccc1-2`, in data set [2], the Ratio was below 1.

With `Cn1c2c(c3ccc([N+](=O)[O-])cc3c1=O)C(=O)c1ccccc1-2`, the Ratio in data set [2] is below 1.

For `Cn1c2c(c3ccc(C(=O)O)cc3c1=O)C(=O)c1ccccc1-2`, in data set [2], the Ratio is below 1.

As to `COC(=O)c1ccc2c3c(n(CCCN4CCOCC4)c(=O)c2c1)-c1ccccc1C3=O`, in data set [2], the Ratio was below 1.

Consider `COC(=O)CCCC(=O)Nc1ccc2c3c(n(CCCN)c(=O)c2c1)-c1ccccc1C3=O`, for which the Ratio in data set [2] was below 1.

On to `O=C(O)CCn1c2c(c3ccccc3c1=O)C(=O)c1ccccc1-2`, for which, in data set [2], the Ratio is below 1.

Take `O=C1c2ccccc2-c2c1c1ccc(Br)cc1c(=O)n2CCCn1ccnc1`: the Ratio in data set [2] was below 1.

Regarding `CC(=O)Nc1ccc2c3c(n(CCCN=[N+]=[N-])c(=O)c2c1)-c1ccccc1C3=O`, the Ratio in data set [2] is below 1.

Turning to `Cn1c2c(c3ccc(NCC(=O)O)cc3c1=O)C(=O)c1ccccc1-2`, the Ratio in data set [2] is below 1.

Take `COC(=O)c1ccc2c3c(n(C)c(=O)c2c1)-c1ccccc1C3=O`: the Ratio in data set [2] was below 1.

With `N#Cc1ccc2c3c(n(CCCn4ccnc4)c(=O)c2c1)-c1ccccc1C3=O`, the Ratio in data set [2] is below 1.

Take `COC(=O)C(=O)Nc1ccc2c3c(n(CCCN)c(=O)c2c1)-c1ccccc1C3=O`: in data set [2], the Ratio is below 1.

Take `CC(C)(C)OC(=O)NCCCn1c2c(c3ccc(N)cc3c1=O)C(=O)c1ccccc1-2`: in data set [2], the Ratio was below 1.

Take `CC(=O)NCCCn1c2c(c3ccc([N+](=O)[O-])cc3c1=O)C(=O)c1ccccc1-2`: the Ratio in data set [2] was below 1.

Regarding `COC(=O)Cc1ccc2c3c(n(C)c(=O)c2c1)-c1ccccc1C3=O`, the Ratio in data set [2] is below 1.

`COC(=O)CCCC(=O)Nc1ccc2c3c(n(C)c(=O)c2c1)-c1ccccc1C3=O`: in data set [2], the Ratio was below 1.

`Cc1cc2c(cc1C1(c3ccc(C(=O)O)cn3)CC1)C(C)(C)CCC2(C)C`: the viability in data set [1] was 84.3%.

Turning to `O=C1c2ccccc2-c2c1c1ccc([N+](=O)[O-])cc1c(=O)n2CCCCl`, the Ratio in data set [2] is below 1.

Regarding `[N-]=[N+]=NCCn1c2c(c3ccc([N+](=O)[O-])cc3c1=O)C(=O)c1ccccc1-2`, the Ratio in data set [2] was below 1.

For `O=C1c2ccccc2-c2c1c1ccc([N+](=O)[O-])cc1c(=O)n2CCCCO`, the Ratio in data set [2] is below 1.

Turning to `NC(=O)CCn1c2c(c3ccc([N+](=O)[O-])cc3c1=O)C(=O)c1ccccc1-2`, in data set [2], the Ratio was below 1.

Turning to `COc1ccc2c(c1)C(=O)c1c-2n(CCCN)c(=O)c2cc(N(C)C)ccc12`, in data set [2], the Ratio was below 1.

For the molecule `CNc1ccc2c3c(n(CCCN)c(=O)c2c1)-c1ccccc1C3=O`, in data set [1], the viability amounted to 45.9%.

Regarding `O=C1c2ccccc2-c2c1c1ccc([N+](=O)[O-])cc1c(=O)n2CCCO`, the Ratio in data set [2] was below 1.

As for `Nc1ccc2c3c(n(CCCO)c(=O)c2c1)-c1ccccc1C3O` (configuration not stated), the Ratio in data set [2] is below 1.

Take `COC(=O)CCCc1ccc2c3c(n(C)c(=O)c2c1)-c1ccccc1C3=O`: in data set [2], the Ratio is below 1.

As to `CCCCn1c2c(c3ccccc3c1=O)C(=O)c1ccccc1-2`, the Ratio in data set [2] is below 1.

Take `Nc1ccc2c3c(n(CCCO)c(=O)c2c1)-c1ccccc1C3=O`: the Ratio in data set [2] was below 1.

Consider `CC(C)(C)OC(=O)NCCCn1c2c(c3ccc([N+](=O)[O-])cc3c1=O)C(=O)c1ccccc1-2`, for which, in data set [2], the Ratio was below 1.

Consider `O=C1c2ccccc2-c2c1c1ccccc1c(=O)n2CCCO`, for which the Ratio in data set [2] is below 1.

For the molecule `COC(CCn1c2c(c3ccc([N+](=O)[O-])cc3c1=O)C(=O)c1ccccc1-2)OC`, the Ratio in data set [2] is below 1.

With `COC(=O)CC(=O)Nc1ccc2c3c(n(C)c(=O)c2c1)-c1ccccc1C3=O`, in data set [2], the Ratio is below 1.

Take `Cn1c2c(c3ccc(I)cc3c1=O)C(=O)c1ccccc1-2`: in data set [2], the Ratio was below 1.

For the molecule `CCOC(=O)CNc1ccc2c3c(n(C)c(=O)c2c1)-c1ccccc1C3=O`, the Ratio in data set [2] was below 1.

On to `CNCCCn1c2c(c3ccc(N)cc3c1=O)C(O)c1ccccc1-2` (configuration not stated), for which the Ratio in data set [2] is below 1.

Take `COC(=O)c1ccc2c3c(n(CCCn4ccnc4)c(=O)c2c1)-c1ccccc1C3=O`: in data set [2], the Ratio is below 1.

As to `Cn1c2c(c3ccccc3c1=O)C(=O)c1ccccc1-2`, in data set [2], the Ratio was below 1.

In the case of `Cn1c2c(c3ccc(Br)cc3c1=O)C(=O)c1ccccc1-2`, the Ratio in data set [2] is below 1.

For `Nc1ccc2c3c(n(CCCCl)c(=O)c2c1)-c1ccccc1C3=O`, the Ratio in data set [2] was below 1.

Consider `COCCCn1c2c(c3ccc([N+](=O)[O-])cc3c1=O)C(=O)c1ccccc1-2`, for which, in data set [2], the Ratio was below 1.

Consider `CN(C)CCCn1c2c(c3ccc(C#N)cc3c1=O)C(=O)c1cc3c(cc1-2)OCO3`, for which the Ratio in data set [2] is below 1.

In the case of `COC(=O)C(=O)Nc1ccc2c3c(n(C)c(=O)c2c1)-c1ccccc1C3=O`, the Ratio in data set [2] was below 1.

Consider `NCCCn1c2c(c3ccc(NC(=O)C(=O)O)cc3c1=O)C(=O)c1ccccc1-2`, for which the Ratio in data set [2] is below 1.

As for `Cn1c2c(c3ccc(C=O)cc3c1=O)C(=O)c1ccccc1-2`, in data set [2], the Ratio is below 1.

As for `Cn1c2c(c3ccc(C#N)cc3c1=O)C(=O)c1ccccc1-2`, the Ratio in data set [2] is below 1.

Regarding `COC(=O)CCC(=O)Nc1ccc2c3c(n(CCCN)c(=O)c2c1)-c1ccccc1C3=O`, the Ratio in data set [2] was below 1.

With `CCOC(CCn1c2c(c3ccc([N+](=O)[O-])cc3c1=O)C(=O)c1ccccc1-2)OCC`, the Ratio in data set [2] is below 1.

Regarding `NCCCn1c2c(c3ccc(N)cc3c1=O)C(O)c1ccccc1-2` (configuration not stated), in data set [2], the Ratio is below 1.

As for `O=C1c2ccccc2-c2c1c1ccc([N+](=O)[O-])cc1c(=O)n2CCCBr`, in data set [2], the Ratio is below 1.

For the molecule `Cc1ccc2c3c(n(C)c(=O)c2c1)-c1ccccc1C3=O`, the Ratio in data set [2] is below 1.

With `O=CCCn1c2c(c3ccc([N+](=O)[O-])cc3c1=O)C(=O)c1ccccc1-2`, the Ratio in data set [2] was below 1.

With `CNc1ccc2c3c(n(CCCNC(=O)OC(C)(C)C)c(=O)c2c1)-c1ccccc1C3O` (configuration not stated), the Ratio in data set [2] is below 1.

For `NCCCn1c2c(c3ccc(NC(=O)CCC(=O)O)cc3c1=O)C(=O)c1ccccc1-2`, the Ratio in data set [2] was below 1.

With `O=C1c2ccccc2-c2c1c1ccc(Br)cc1c(=O)n2CCCO`, in data set [2], the Ratio was below 1.

On to `Cn1c2c(c3ccc(Cl)cc3c1=O)C(=O)c1ccccc1-2`, for which the Ratio in data set [2] was below 1.

With `Cn1c2c(c3ccc(/C=C/C#N)cc3c1=O)C(=O)c1ccccc1-2`, the Ratio in data set [2] is below 1.

Consider `COC(=O)C#Cc1ccc2c3c(n(C)c(=O)c2c1)-c1ccccc1C3=O`, for which the Ratio in data set [2] was below 1.

Turning to `COC(=O)CCC(=O)Nc1ccc2c3c(n(C)c(=O)c2c1)-c1ccccc1C3=O`, the Ratio in data set [2] was below 1.

Turning to `CNc1ccc2c3c(n(CCCNC(=O)OC(C)(C)C)c(=O)c2c1)-c1ccccc1C3=O`, in data set [2], the Ratio was below 1.

On to `Cn1c2c(c3ccc(CC(=O)O)cc3c1=O)C(=O)c1ccccc1-2`, for which the Ratio in data set [2] was below 1.

On to `NCCCn1c2c(c3ccc(NC(=O)CCCC(=O)O)cc3c1=O)C(=O)c1ccccc1-2`, for which the Ratio in data set [2] is below 1.

As for `COC(=O)/C=C/c1ccc2c3c(n(C)c(=O)c2c1)-c1ccccc1C3=O`, in data set [2], the Ratio was below 1.

Take `Cn1c2c(c3ccc(NC(=O)CC(=O)O)cc3c1=O)C(=O)c1ccccc1-2`: the Ratio in data set [2] was below 1.
